Values after ≈ are worked out from the molar mass of the structure shown.
How the values were obtained:
Type in all cases: functional
Mus musculus [1] = assay: In vivo antibacterial activity against Bacteroides fragilis (UC no 6428) infected mice after sc administration
Mus musculus [2] = assay: In vivo antibacterial activity against Escherichia coli (UC no 311) infected mice after sc administration
How it was run: (§1)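 Fresh drug solutions were given subcutaneously (0.2 mL) or by oral intubation (0.5 mL), per line. Dosing was immediately after infection, then daily for 4 consecutive days, with 3 further days of observation. CD50 was calculated by Spearman-Karber.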

Mus musculus [3] = assay: In vivo antibacterial activity against Plasmodium berghei infected mice (Mus musculus) after subcutaneous administration
Mus musculus [4] = assay: In vivo antibacterial activity against Staphylococcus aureus (UC no 76) infected mice after sc administration; how it was run: as §1
Mus musculus [5] = assay: In vivo antibacterial activity against Streptococcus pneumoniae I(UC 41) infected mice after oral administration; how it was run: as §1
Mus musculus [6] = assay: In vivo antibacterial activity against Streptococcus pneumoniae […](UC 3213) infected mice after sc administration; how it was run: as §1
Mus musculus [7] = assay: (§2) In vivo antibacterial activity against Pasteurella multocida(UC 264) infected mice after oral administration; how it was run: as §1
Actinomyces naeslundii = assay: In vitro antibacterial activity against the anaerobic Actinomyces naeslundii (Strain UC no.5920)
Bacteroides fragilis [8] = assay: In vitro antibacterial activity against the anaerobic Bacteroides fragilis (Strain UC no.6862)
How it was run: (§3)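 Agar dilution with serial twofold drug dilutions in Schaedler broth mixed into molten Wilkens-Chalgren agar. Strains grown 48 h on Schaedler agar, suspended to 0.5 McFarland, and 0.001 mL spotted by replicator. All steps done anaerobically. Incubation 48 h at 37 °C. MIC is the least drug inhibiting growth; a faint film or fewer than three colonies scored negative.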

Bacteroides fragilis [9] = assay: In vitro antibacterial activity against the anaerobic Bacteroides fragilis (Strain UC no.6428)
[10] = tested on: Bacteroides thetaiotaomicron; assay: In vitro antibacterial activity against the anaerobic Bacteroides thetaiotaomicron (Strain UC no.6512); how it was run: as §3
Clostridioides difficile [11] = assay: In vitro antibacterial activity against the anaerobic Clostridium difficile (Strain UC no.6834); how it was run: as §3
Clostridioides difficile [12] = assay: In vitro antibacterial activity against the anaerobic Clostridium difficile (Strain UC no.6858); how it was run: as §3
[13] = tested on: Fusobacterium necrophorum; assay: In vitro antibacterial activity against the anaerobic Fusobacterium necrophorum (Strain UC no.6568); how it was run: as §3
Klebsiella pneumoniae = assay: In vivo antibacterial activity against Klebsiella pneumoniae(UC no 58) infected mice after sc administration; how it was run: as §1
Pasteurella multocida = assay: as §2; how it was run: as §1
Plasmodium berghei = assay: In vivo activity against Plasmodium berghei in mice (Mus musculus) on oral administration
Proteus vulgaris = assay: In vivo antibacterial activity against Proteus vulgaris(UC no 347) infected mice after sc administration; how it was run: as §1
Finegoldia magna = assay: In vitro antibacterial activity against the anaerobic Peptococcus magnus(Strain UC no.6258); how it was run: as §3
Staphylococcus aureus [14] = assay: In vitro antibacterial activity against the aerobic Staphylococcus aureus (Strain UC no.6690)
How it was run: (§4)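 Broth microdilution in brain/heart infusion broth with twofold drug dilutions. Inoculum was a standardized suspension giving 10⁵ viable cells/mL final. Plates were incubated 20 h at 37 °C. MIC (mcg/mL) = lowest concentration with no visible growth.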

Staphylococcus aureus [15] = assay: In vivo antibacterial activity against Staphylococcus aureus (UC no 76) infected mice after sc administration (value in parenthesis is 95% confidence interval); how it was run: as §1
[16] = tested on: Staphylococcus epidermidis; assay: In vitro antibacterial activity against the aerobic Staphylococcus epidermidis (Strain UC no.719); how it was run: as §4
[17] = tested on: Staphylococcus epidermidis; assay: In vitro antibacterial activity against the aerobic Staphylococcus epidermidis (Strain UC no.3389); how it was run: as §4

## CCC[C@@H]1C[C@@H](C(=O)N[C@@H]([C@H]2O[C@H](SC)[C@H](O)[C@@H](O)[C@H]2O)[C@H](C)Cl)N(C)C1 [CLINDAMYCIN]
Mus musculus [1]
  CD50: 14.4 mg/kg
Mus musculus [2]
  CD50: >160 mg/kg
Mus musculus [3]
  CD50: 53 mg/kg
Mus musculus [4]
  CD50: 5.7 mg/kg
Mus musculus [5]
  CD50: 45.5 mg/kg
Mus musculus [6]
  CD50: 20 mg/kg
Mus musculus [7]
  CD50: >400 mg/kg

## CC[C@@H]1CCN[C@H](C(=O)N[C@@H]([C@H]2O[C@H](SC)[C@H](O)[C@@H](O)[C@H]2O)[C@H](C)Cl)C1 [PIRLIMYCIN]
Actinomyces naeslundii
  MIC: 0.25 µg/mL (≈ 0.608 µM)
Bacteroides fragilis [8]
  MIC: 15.6 µg/mL (≈ 38 µM)
Bacteroides fragilis [9]
  MIC: 0.25 µg/mL (≈ 0.608 µM)
[10]
  MIC: 0.5 µg/mL (≈ 1.22 µM)
Clostridioides difficile [11]
  MIC: 3.9 µg/mL (≈ 9.49 µM)
Clostridioides difficile [12]
  MIC: 3.9 µg/mL (≈ 9.49 µM)
[13]
  MIC: 0.06 µg/mL (≈ 0.146 µM)
Klebsiella pneumoniae
  CD50: >320 mg/kg
Pasteurella multocida
  CD50: 400 mg/kg
Plasmodium berghei
  CD50: >50 mg/kg
Proteus vulgaris
  CD50: >160 mg/kg
Finegoldia magna
  MIC: 0.06 µg/mL (≈ 0.146 µM)
Staphylococcus aureus [14]
  MIC: 0.2 µg/mL (≈ 0.487 µM)
Staphylococcus aureus [15]
  CD50: 0.4 mg/kg
[16]
  MIC: 0.2 µg/mL (≈ 0.487 µM)
[17]
  MIC: 0.2 µg/mL (≈ 0.487 µM)

Reference: ChEMBL document CHEMBL1122773 (1984)
